Screening results deposited in PubChem by several laboratories.
CSN deneddyl inh – inhibitors of CSN-mediated cullin deneddylation, primary screen, biochemical, fluorescence polarization, uHTS; Purified CSN, SCF-Nedd8-OG deneddylation; inhibition, % at 12.5 µM; hit rate 0.38% among 360,000;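 active = pattern-corrected inhibition above about 35%, with an unprinted fluorescence ratio check between 0.5 and 1.5, limit read from the data, passing the limit was not always enough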;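 note: 0% = enzyme with substrate and 100% = substrate without enzyme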
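Assay system: purified human Csn5 enzyme expressed in HEK293T cells; Input: 0.24 nM Csn5 enzyme, final concentration; Reagent: 10 nM SCFSkp2-Nedd8OG; Compound dosing: 12.5 µM single point; Times: reaction 90 min, room temperature; Technique: fluorescence polarization readout.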
UBC9 SUMO inh – inhibitors of in vitro SUMOylation cascade, primary screen, biochemical, HTRF, uHTS | SUMO-conjugating enzyme UBC9 (Homo sapiens), P63279 | HTRF SUMOylation assay, SAE1/SAE2 + UBC9 | AID 2006, 2009 | hit rate 0.36% among 290,000 | inhibition, % at 35 µM; in the data active = inhibition above about 50%, passing the limit was not always enough
Target sequence (P63279 whole entry, looked up): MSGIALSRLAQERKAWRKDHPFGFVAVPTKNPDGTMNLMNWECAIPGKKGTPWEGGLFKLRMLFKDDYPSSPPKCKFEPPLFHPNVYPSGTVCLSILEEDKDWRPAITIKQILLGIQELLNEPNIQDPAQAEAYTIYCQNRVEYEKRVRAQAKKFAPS
HNF4A DNA FP – change in binding of human HNF4A to DNA, primary screen, biochemical, fluorescence polarization, FITC-DNA | Hepatocyte nuclear factor 4-alpha (Homo sapiens), P41235 | hit rate 0.3% among 360,000 | AID 1224865, 2016 | 1 h | activity change, % at 10 µM; in the data active = activity change above about 30%, passing the limit was not always enough
TPT1 inh – Candida albicans TPT1 enzyme inhibitors, primary screen, biochemical, fluorescence polarization | hit rate 0.81% among 300,000 | inhibition, % at 5 µM | recombinant caTPT1, FP RNA substrate dephosphorylation | tRNA 2'-phosphotransferase TPT1 (Candida albicans SC5314);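 active = inhibition above the mean of all tested compounds plus 3 SD, set per screening campaign, cut at about 24% in these data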;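 note: plate controls were DMSO alone for no effect and ferristatin control at 100 nM for full effect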
SENP1 FRET inh – human SENP1 catalytic domain inhibitors, primary screen, biochemical, FRET, uHTS; hit rate 0.21% among 360,000; inhibition, % at 10 µM; AID 624204, 2012; recombinant SENP1 catalytic domain, CyPet-SUMO1-YPet FRET cleavage;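 active = inhibition at least 30% at 10 µM, raw YFP signal under a set limit, fluorescence ratio 0.5 to 1.5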;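 note: 0% = enzyme with DMSO and 100% = no enzyme wells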
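system = hSENP1 catalytic domain, recombinant | reagent = SFCypet-SUMO1-SFYpet substrate at 25 nM | doses = one dose per compound, 10 µM, 0.5% DMSO | incubation = enzyme reaction for 50 min at room temperature, dark | measured by = FRET, CFP and YFP emission | controls = no-enzyme low, enzyme-DMSO high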
Rpn11 inh – Rpn11 (PSMD14) deubiquitinase inhibitors, primary screen, biochemical, fluorescence polarization, uHTS; hit rate 0.59% among 360,000; human 26S proteasome, Ub4-pepOG fluorescence polarization; 20S core pre-blocked with epoxomicin; calls only at 20 µM; 26S proteasome non-ATPase regulatory subunit 14 (Homo sapiens), O00487;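 active = inhibition at 20 µM, scaled to each plate's controls, above about 33%, limit read from the data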
Rpn11 confirm – Rpn11 (PSMD14) deubiquitinase inhibitors, confirmation, biochemical, fluorescence polarization, single concentration; shares compounds with Rpn11 inh; purified human 26S proteasome, Ub4-pepOG fluorescence polarization; proteasome pretreated with epoxomicin; inhibition, % at 20 µM; hit rate 29% among 1,900
MMP-2 inh – MMP-2 enzyme inhibition, confirmation, counter-screen for RPN11 inhibitor project, biochemical, fluorescence, single concentration; shares compounds with Rpn11 inh; recombinant MMP-2, FRET peptide cleavage fluorescence; inhibition, % at 20 µM; hit rate 4% among 1,900;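 note: human MMP-2 activated beforehand with APMA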
Thrombin inh – bovine thrombin protease inhibition, confirmation, counter-screen for Rpn11 inhibitor project, biochemical, fluorescence polarization, single concentration; bovine thrombin cleavage of Ub4-pepOG; shares compounds with Rpn11 inh; AID 602333, 2012; hit rate 13% among 1,900; inhibition, % at 20 µM;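 active = mean inhibition at least 40% at 20 µM, or signal 3 deviations below plate average, so some actives read negative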;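 note: plate controls were thrombin with DMSO for no effect and buffer wells lacking thrombin for full effect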
Target sequence (P00735 whole entry, looked up): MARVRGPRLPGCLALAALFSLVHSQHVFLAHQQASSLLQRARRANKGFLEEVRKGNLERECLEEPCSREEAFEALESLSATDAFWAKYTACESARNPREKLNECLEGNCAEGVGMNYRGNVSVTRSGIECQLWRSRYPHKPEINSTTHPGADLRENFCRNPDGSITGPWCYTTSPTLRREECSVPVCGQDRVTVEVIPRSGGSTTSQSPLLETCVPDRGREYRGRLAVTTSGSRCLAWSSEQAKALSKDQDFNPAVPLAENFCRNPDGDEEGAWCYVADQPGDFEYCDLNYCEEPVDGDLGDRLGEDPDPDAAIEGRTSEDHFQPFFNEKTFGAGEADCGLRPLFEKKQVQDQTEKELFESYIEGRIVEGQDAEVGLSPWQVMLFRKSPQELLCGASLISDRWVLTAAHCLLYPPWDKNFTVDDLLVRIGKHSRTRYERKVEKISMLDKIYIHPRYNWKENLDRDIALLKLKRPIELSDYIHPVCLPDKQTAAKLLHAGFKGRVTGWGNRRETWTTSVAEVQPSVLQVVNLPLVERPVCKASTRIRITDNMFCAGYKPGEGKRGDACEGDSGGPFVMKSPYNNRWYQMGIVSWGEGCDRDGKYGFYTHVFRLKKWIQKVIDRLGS
The depositor's hits bear a star; i = inactive; x = not tested or not shown; + = active, no number. Rows were chosen to be rich in hits. Some 1.8% of all compounds tested hit in one or more screens of this group. Cut-off read from the data, not from the text of the source, unless noted: active = inhibition above about 40%; inactive = the rest.

SMILES | CSN deneddyl inh | UBC9 SUMO inh | HNF4A DNA FP | TPT1 inh | SENP1 FRET inh | Rpn11 inh | Rpn11 confirm | MMP-2 inh | Thrombin inh
COc1cccc(OC)c1C(=O)NC(=S)Nc1ccc2c(c1)Cc1ccccc1-2 | 3.7 | -6.6 | -1.7 | -0.2 | 2.4 | + | -7.3 | 36.4 | -9.1
CCSc1ncc(C)cc1[N+](=O)[O-] | -10.9 | -17.5 | -2.1 | -0.4 | -0.5 | i | x | x | x
CSc1ccc(S(=O)(=O)N2CCC(C(=O)Nc3ccccc3C(F)(F)F)CC2)cc1 | -0.1 | 6.2 | -47.0 | -0.4 | -0.2 | + | 4.3 | -13.3 | 1.5
CCCCCCCCCCCCCCCC(O)C[N+](C)(C)CCO (stereo not given) | 2.7 | x | 6.7 | x | 0.2 | + | 77.2* | 11.8 | -17.9
O=C(O)CC/C(=C/c1cccc(NC(=O)c2ccccc2Cl)c1)c1nc2ccccc2s1 | 8.4 | x | 5.6 | x | -11.9 | i | x | x | x
CC(=O)c1ccc(OCc2nnn(CC(=O)NS(=O)(=O)Cc3ccccc3)c2-c2ccccc2)cc1 | -2.7 | x | -0.7 | x | 0.8 | i | x | x | x
NS(=O)(=O)c1ccc(CCNC(=O)COc2ccc3c4c(c(=O)oc3c2)CCC4)cc1 | 2.2 | x | 3.1 | 0.9 | 0.6 | i | x | x | x
CCc1ccc(O)c(N=Cc2cccc(C)c2O)c1 | 9.8 | 14.1 | 19.2 | 2.5 | 19.1 | + | 43.5* | -21.5 | 17.8
Cc1cc(NC(=O)c2cccc(S(=O)(=O)N(C)C)c2)n(-c2ccccn2)n1 | 0.7 | 6.8 | 1.7 | 0.0 | 0.8 | + | -1.7 | -15.8 | -18.0
C=CC1=C(C(=O)O)N2C(=O)C(NC(=O)Cc3ccccc3)C2SC1 (stereo not given) | 54.3* | 10.2 | -56.0 | 2.8 | -1.5 | + | 34.3 | 31.3 | -19.8
CCNC(=O)C1CC(=O)N(Cc2ccc3c(c2)OCO3)C(=Nc2ccc(OCC)cc2)S1 (stereo not given) | -2.9 | 20.7 | 4.3 | 2.2 | 1.0 | i | x | x | x
CCn1c(O)c(/C=N/N=C2CCCC2)c2ccc(C3=NNC(=O)CC3)cc21 | 7.6 | -3.4 | 4.2 | 12.4 | -33.3 | + | 34.6 | -48.7 | 6.4
Cc1c(NC(=O)C(C)Sc2nnc(-c3ccccc3)o2)c(=O)n(-c2ccccc2)n1C (stereo not given) | 0.2 | 8.2 | -0.2 | 0.3 | 3.1 | i | x | x | x
Cc1ccc(NC(=O)c2ccc(CSc3nccc(C)n3)cc2)cc1 | -6.3 | 9.6 | 1.9 | -3.3 | 1.5 | i | x | x | x
COC(=O)[C@@]1(Cc2ccc(F)cc2)[C@H]2c3cc(C(=O)N4CCCC4)n(Cc4cc(C)n(C)n4)c3C[C@H]2CN1C(=O)c1ccccc1 | -4.2 | x | -4.8 | x | -1.9 | x | x | x | x
CS(=O)(=O)C1=NSC2=NC(=O)/C(=C\c3ccc(OC(=O)c4ccco4)c(Br)c3)C(=N)N21 | 28.1 | 4.5 | 34.9* | 15.8 | -30.4 | + | 17.0 | -5.1 | 31.6
O=C(COc1ccc2c3c(c(=O)oc2c1)CCC3)Nc1ccc(CCO)cc1 | 14.1 | -23.7 | -0.1 | 1.1 | 2.9 | + | 17.8 | -37.7 | 11.3
N#CCCC1(CCC#N)c2ccccc2C(=O)c2ccccc21 | -2.0 | x | 2.1 | x | 0.0 | i | x | x | x
Cc1ccc(SC(C)C(=O)N2CCN(c3ccccc3)CC2)cc1 (stereo not given) | 4.2 | -1.4 | 0.2 | -4.0 | -0.1 | i | x | x | x
Cc1ccc(Cc2c(-c3ccc(C)cc3)nc3c(C)cc(Br)cn23)cc1 | 0.4 | x | 10.0 | x | 9.9 | i | x | x | x
O=C(c1cccc(Cl)c1)N1CCN(c2ccc(N3CCOCC3)nn2)CC1 | -3.3 | x | -1.6 | 2.8 | -15.6 | i | x | x | x
Cc1ccc(Oc2nc(CN3CCOCC3)nc3sc4c(c23)CCC(C)C4)cc1C (stereo not given) | 3.8 | -25.0 | -0.1 | 5.4 | 0.8 | i | x | x | x
Cc1cccn2c(=O)c3cc(C(=O)N4CC(C)CC(C)C4)sc3nc12 (stereo not given) | -4.5 | -3.7 | -2.6 | 0.8 | -37.8 | i | x | x | x
CCOC(=O)CSc1nnc(-c2ccc(OC)cc2)n1CC | -4.8 | 9.7 | 0.8 | -4.0 | 2.2 | i | x | x | x
Oc1ccc(CN2CCCc3ccccc32)c2cccnc12 | -3.0 | -45.4 | -1.1 | -3.6 | -36.7 | + | -10.6 | -3.3 | -14.4
SMILES | CSN deneddyl inh | UBC9 SUMO inh | HNF4A DNA FP | TPT1 inh | SENP1 FRET inh | Rpn11 inh | Rpn11 confirm | MMP-2 inh | Thrombin inh
CCOC1=C/C(=C/c2c(N)n3nc(CC(=O)N4CCCCC4)sc3nc2=O)C=CC1=O | 23.8 | -2.2 | 10.9 | 10.3 | -24.7 | + | 43.9* | 2.6 | 38.0
Cc1ccc(-c2nc(N3CCN(C)CC3)c3ccccc3n2)cc1 | 2.8 | -13.9 | -0.6 | -0.7 | -0.8 | i | x | x | x
CCC(C)Sc1ccc([C@@H]2[C@H]3C(=O)N(CC)C(=O)[C@H]3[C@]3(C(=O)OC)CCCCN23)cc1 (stereo not given in full) | 7.2 | x | 17.7 | 13.6 | -46.9 | + | 105.0* | -0.5 | 69.0*
CN(C)c1ccc(/C=C2/C=C(c3ccc4c(c3)CCCC4)OC2=O)cc1 | 19.6 | -13.2 | 45.4* | 6.2 | 27.0 | + | -5.9 | -49.8 | -14.2
Cc1ccnc2c1ccc1cccnc12 | 0.7 | x | 0.7 | x | 1.8 | i | x | x | x
Cc1cc2c(c(=O)n1C1CC1)C(c1cccc(Cl)c1)C(C#N)=C(N)O2 (stereo not given) | 0.8 | 19.2 | 27.7 | -0.8 | -94.5 | + | 7.8 | -0.9 | 7.0
CCOC(=O)c1c(NC(=S)Nc2ccccc2)sc2c1CC(C)(C)SC2 | 17.9 | 6.6 | 11.5 | 22.5 | -109.2 | + | 7.8 | 80.6* | -10.9
CC(C)N(Cc1nc(-c2ccc(Cl)cc2)no1)Cc1nccn1C | -1.6 | 10.2 | 4.9 | 3.8 | -3.1 | i | x | x | x
Cc1ccc(CC(=O)NCC2CCCCC2)cc1 | 0.1 | 0.2 | 1.3 | -1.3 | 1.3 | i | x | x | x
